According to ChEMBL document CHEMBL5331142, “Novel 1,4-Dihydropyridines as Specific Binders and Activators of SIRT3 Impair Cell Viability and Clonogenicity and Downregulate Hypoxia-Induced Targets in Cancer Cells” (J Med Chem, 2023):
The source made the active and inactive calls. The rule behind the calls is not given here.

Key:
[1] = target: T1, NAD-dependent protein deacetylase sirtuin-3, mitochondrial (Homo sapiens) (UniProt Q9NTG7); test: Activation of human SIRT3 overexpressing in human MDA-MB-231 cells assessed as increase in GDH activity at 50 uM incubated for 4 hrs by absorbance assay; format: cell-based
T1 sequence (whole entry): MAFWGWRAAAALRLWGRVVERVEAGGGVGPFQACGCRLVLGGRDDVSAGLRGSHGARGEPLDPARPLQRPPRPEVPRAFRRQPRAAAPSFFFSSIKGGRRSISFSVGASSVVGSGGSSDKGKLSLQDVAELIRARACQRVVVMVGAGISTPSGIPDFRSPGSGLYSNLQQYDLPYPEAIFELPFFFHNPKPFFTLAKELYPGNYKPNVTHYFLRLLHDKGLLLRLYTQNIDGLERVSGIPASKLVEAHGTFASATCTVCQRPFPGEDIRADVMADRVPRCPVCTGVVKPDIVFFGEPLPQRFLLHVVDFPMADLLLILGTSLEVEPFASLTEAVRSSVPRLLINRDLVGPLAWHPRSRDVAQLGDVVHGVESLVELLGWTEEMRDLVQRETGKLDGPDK
Procedure, shortened: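 MDA-MB-231 cells exposed 4 h to 50 μM compound. 10^6 cells lysed in GDH assay buffer for 10 min on ice. Supernatant mixed with developer and glutamate, incubated 3 min at 37 °C, absorbance read at 450 nm with buffer blank subtracted. SIRT3-overexpressing MDA-MB-231 cells served as reference.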

[2] = target: T1, NAD-dependent protein deacetylase sirtuin-3, mitochondrial (Homo sapiens); test: Activation of N-terminal his-tagged human SIRT3 (114 to 380 residues) deacylation activity expressed in Escherichia coli at 10 uM using ACS2-acK642 as substrate in presence of NAD+ by NADH oxidation-coupled enzymatic assay; conditions: filed as activator
Procedure, shortened: (§1)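 Coupled PncA/GDH deacylation assay following NADPH oxidation to NADP+. 1.5 μM sirtuin, 50 μM substrate peptide, 100 μM NAD+, compound at 10 μM, 5% final DMSO. Isoform-specific physiological substrates: p53-acK381 (SIRT1), […] (SIRT2), ACS2-acK642 (SIRT3), CPS1-succK537 (SIRT5). Sirtuins expressed in E. coli, Ni-NTA purified, tag cleaved, then size-exclusion chromatography.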

CAL-62 [3] = test: Downregulation of CA-IX expression in human CAL-62 cells at 50 uM incubated for 48 hrs under hypoxia condition by Western blot analysis; format: functional, cell-based
Procedure, shortened: (§2)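 CAL-62 or MDA-MB-231 cells made hypoxic with 200 μM CoCl2 for 24 h, then treated with 50 μM compound for 48 h with CoCl2 retained. Lysates (15 or 50 μg protein) immunoblotted for HIF-1α, EPAS-1 or CA-IX with ACTB, ECL detection. 3-TYP (1 μM) as control.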

CAL-62 [4] = test: Anticancer activity against human CAL-62 cells assessed as reduction in cell viability at 50 uM incubated for 24 to 48 hrs under normoxia condition by trypan blue exclusion assay; format: functional, cell-based; conditions: time 24-48 hrs, TDE = time-dependent effect
Procedure, shortened: (§3)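 CAL-62 cells in RPMI 1640 with 10% FBS, treated with 50 μM compound (DMSO) for 24 and 48 h. Hypoxia induced with 200 μM CoCl2, kept in the medium during treatment. Viable cells counted by 0.4% trypan blue staining on a hemocytometer.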

[5] = target: T2, NAD-dependent protein deacetylase sirtuin-3, mitochondrial (Homo sapiens, UniProt Q9NTG7); test: Binding affinity to N-terminal his-tagged human SIRT3 (114 to 380 residues) assessed as dissociation constant by SPR analysis
T2 sequence (Q9NTG7 whole entry): T1 sequence (whole entry)
Procedure, shortened: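 SPR with SIRT3 amine-coupled to the chip (sodium acetate pH 4.0; 1500–4000 RU). Analytes diluted to 200 μM in HBSP (20 mM Hepes, 150 mM NaCl, 0.005% P20; 2% DMSO), injected at 5, 10, 20, 40, 80 μM at 30 μL/min. Dissociation after 180 s. Reference chip lacked ligand. Apparent KD by Scatchard analysis. Run twice.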

CAL-62 [6] = test: Anticancer activity against human CAL-62 cells assessed as reduction in cell viability at 50 uM incubated for 24 to 48 hrs under hypoxia condition by trypan blue exclusion assay; format: functional, cell-based; conditions: time 24-48 hrs, TDE = time-dependent effect; procedure, shortened: as §3
CAL-62 [7] = test: Downregulation of HIF1alpha expression in human CAL-62 cells at 1 uM incubated for 48 hrs under hypoxia condition by Western blot analysis; format: functional, cell-based
CAL-62 [8] = test: Downregulation of EPAS-1 expression in human CAL-62 cells at 1 uM incubated for 48 hrs under hypoxia condition by Western blot analysis; format: functional, cell-based
CAL-62 [9] = test: Downregulation of CA-IX expression in human CAL-62 cells at 1 uM incubated for 48 hrs under hypoxia condition by Western blot analysis; format: functional, cell-based
MDA-MB-231 [10] = test: Downregulation of HIF1alpha expression in human MDA-MB-231 cells at 1 uM incubated for 48 hrs under hypoxia condition by Western blot analysis; format: functional, cell-based
MDA-MB-231 [11] = test: Downregulation of CA-IX expression in human MDA-MB-231 cells at 1 uM incubated for 48 hrs under hypoxia condition by Western blot analysis; format: functional, cell-based
MDA-MB-231 [12] = test: Downregulation of EPAS-1 expression in human MDA-MB-231 cells at 1 uM incubated for 48 hrs under hypoxia condition by Western blot analysis; format: functional, cell-based
[13] = target: T1, NAD-dependent protein deacetylase sirtuin-3, mitochondrial (Homo sapiens); test: Activation of N-terminal his-tagged human SIRT3 (114 to 380 residues) deacylation activity expressed in Escherichia coli at 100 uM using ACS2-acK642 as substrate in presence of NAD+ by NADH oxidation-coupled enzymatic assay
Procedure, shortened: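 Coupled PncA/GDH deacylation assay following NADPH oxidation to NADP+. 1.5 μM SIRT3 (E. coli-expressed, tag removed) with 50 μM ACS2-acK642 peptide and 100 μM NAD+, compound at 100 μM, 5% final DMSO.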

[14] = target: T3, NAD-dependent protein deacetylase sirtuin-1 (Homo sapiens) (UniProt Q96EB6); test: Activation of N-terminal his-tagged human SIRT1 expressed in Escherichia coli at 10 uM using p53-acK381 as substrate in presence of NAD+ by NADH oxidation-coupled enzymatic assay; procedure, shortened: as §1
T3 sequence (whole entry): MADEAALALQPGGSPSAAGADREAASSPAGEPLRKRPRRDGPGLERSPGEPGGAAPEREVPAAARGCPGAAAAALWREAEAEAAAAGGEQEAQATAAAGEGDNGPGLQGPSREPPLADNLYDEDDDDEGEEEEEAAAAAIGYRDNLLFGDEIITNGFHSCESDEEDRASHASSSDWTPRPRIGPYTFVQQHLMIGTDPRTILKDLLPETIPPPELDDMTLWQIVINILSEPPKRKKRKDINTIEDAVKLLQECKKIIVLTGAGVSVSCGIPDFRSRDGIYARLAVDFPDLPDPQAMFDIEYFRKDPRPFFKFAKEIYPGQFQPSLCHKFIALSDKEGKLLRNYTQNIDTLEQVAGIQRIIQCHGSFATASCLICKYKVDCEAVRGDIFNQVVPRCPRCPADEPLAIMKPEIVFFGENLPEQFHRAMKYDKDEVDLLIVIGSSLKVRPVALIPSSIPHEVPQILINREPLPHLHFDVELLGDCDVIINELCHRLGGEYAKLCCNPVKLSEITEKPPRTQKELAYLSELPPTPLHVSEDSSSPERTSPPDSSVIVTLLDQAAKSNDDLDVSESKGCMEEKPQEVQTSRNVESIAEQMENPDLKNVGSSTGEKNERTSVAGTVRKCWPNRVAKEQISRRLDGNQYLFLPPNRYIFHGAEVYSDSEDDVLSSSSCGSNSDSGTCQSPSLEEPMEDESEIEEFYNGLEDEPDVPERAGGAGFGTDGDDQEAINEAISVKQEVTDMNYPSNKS

[15] = target: T4, NAD-dependent protein deacetylase sirtuin-2 (Homo sapiens) (UniProt Q8IXJ6); test: Activation of N-terminal his-tagged human SIRT2 (43 to 356 residues) expressed in Escherichia coli at 10 uM using p53-acK381 as substrate in presence of NAD+ by NADH oxidation-coupled enzymatic assay
T4 sequence (whole entry): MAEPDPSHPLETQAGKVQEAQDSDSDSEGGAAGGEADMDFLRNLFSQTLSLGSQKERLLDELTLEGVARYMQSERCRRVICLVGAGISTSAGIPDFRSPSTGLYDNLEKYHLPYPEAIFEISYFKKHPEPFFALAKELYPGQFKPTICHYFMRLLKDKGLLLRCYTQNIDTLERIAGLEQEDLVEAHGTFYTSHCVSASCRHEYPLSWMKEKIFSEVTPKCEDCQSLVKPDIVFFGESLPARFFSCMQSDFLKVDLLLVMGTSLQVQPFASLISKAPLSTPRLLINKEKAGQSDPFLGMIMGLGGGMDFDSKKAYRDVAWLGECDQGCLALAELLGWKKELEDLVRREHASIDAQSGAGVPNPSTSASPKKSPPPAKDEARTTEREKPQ

CAL-62 [16] = test: Inhibition of clonogenicity in human CAL-62 cells at 50 uM incubated for 24 to 48 hrs under hypoxia condition by crystal violet staining based assay; format: functional; conditions: time 24-48 hrs
Procedure, shortened: (§4)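 CAL-62 cells at 80–90% confluence treated with 50 μM compound for 24 or 48 h, in normoxia or with 200 μM CoCl2 (hypoxia). 500 cells replated per 100 mm dish and grown about 7 days. Colonies fixed in 4% formaldehyde, stained with 0.5% crystal violet, and counted.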

[17] = target: NAD-dependent protein deacylase sirtuin-5, mitochondrial (Homo sapiens) (UniProt Q9NXA8); test: Activation of N-terminal his-tagged human SIRT5 (34 to 302 residues) expressed in Escherichia coli at 10 uM using p53-acK381 as substrate in presence of NAD+ by NADH oxidation-coupled enzymatic assay
NAD-dependent protein deacylase sirtuin-5, mitochondrial (Homo sapiens), sequence (Q9NXA8 37-310 limits assumed): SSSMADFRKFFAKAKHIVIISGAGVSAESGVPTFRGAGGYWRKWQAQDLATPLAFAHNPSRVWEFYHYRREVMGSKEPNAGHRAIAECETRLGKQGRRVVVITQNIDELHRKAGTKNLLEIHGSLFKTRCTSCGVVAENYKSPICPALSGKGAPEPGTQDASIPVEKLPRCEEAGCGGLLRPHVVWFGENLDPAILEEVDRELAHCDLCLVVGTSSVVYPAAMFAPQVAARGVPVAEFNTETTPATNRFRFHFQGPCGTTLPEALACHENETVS

CAL-62 [18] = test: Inhibition of clonogenicity in human CAL-62 cells at 50 uM incubated for 24 to 48 hrs under normoxia condition by crystal violet staining based assay; format: functional; conditions: time 24-48 hrs; procedure, shortened: as §4
CAL-62 [19] = test: Downregulation of HIF1alpha expression in human CAL-62 cells at 50 uM incubated for 48 hrs under hypoxia condition by Western blot analysis; format: functional, cell-based; procedure, shortened: as §2

SMILES | Activity [2] [%] | Activity ([13]; filed as activator) | also measured
CCOC(=O)C1=CN(C(=O)c2ccc(OC)cc2)C=C(C(=O)OCC)C1c1ccccc1 | 120 |  | Activity [1]: inactive; Activity (CAL-62 [3]): Active; Activity (CAL-62 [4]): Tde; Kd [5]: 72 µM; Activity (CAL-62 [6]): Tde
CCOC(=O)C1=CN(C(=O)c2cccs2)C=C(C(=O)OCC)C1c1ccccc1 | 120 |  | 
CCOC(=O)C1=CN(C(=O)c2cccc([N+](=O)[O-])c2)C=C(C(=O)OCC)C1c1ccccc1 | 120 |  | 
c1cncc(-c2cnn[nH]2)c1 |  |  | Activity (CAL-62 [7]): inactive; Activity (CAL-62 [8]): inactive; Activity (CAL-62 [9]): inactive; Activity (MDA-MB-231 [10]): inactive; Activity (MDA-MB-231 [11]): inactive; Activity (MDA-MB-231 [12]): inactive
CCOC(=O)C1=CN(C(=O)c2ccc([N+](=O)[O-])cc2)C=C(C(=O)OCC)C1c1ccccc1 | 120 |  | 
CCOC(=O)C1=CN(C(=O)c2ccc(Br)cc2)C=C(C(=O)OCC)C1c1ccccc1 | 120 | 184% | 
CCOC(=O)C1=CN(C(=O)c2ccc(F)cc2)C=C(C(=O)OCC)C1c1ccccc1 | 120 | 142% | 
CCOC(=O)C1=CN(C(=O)C2CCCCC2)C=C(C(=O)OCC)C1c1ccccc1 | 120 | Active | 
CCOC(=O)C1=CN(C(=O)c2cc(OC)c(OC)c(OC)c2)C=C(C(=O)OCC)C1c1ccccc1 | 128 | 269% | Activity ([1]; filed as activator): 175%
CCOC(=O)C1=CN(C(=O)c2ccc(Cl)cc2)C=C(C(=O)OCC)C1c1ccccc1 | 120 | 237% | Kd [5]: 74 µM
CCOC(=O)C1=CN(C(=O)c2ccsc2)C=C(C(=O)OCC)C1c1ccccc1 | 120 |  | Activity [13]: inactive
CCOC(=O)C1=CN(C(=O)c2ccccc2)C=C(C(=O)OCC)C1c1ccccc1 | 157 | 188% | 
CCOC(=O)C1=CN(C(=O)c2ccco2)C=C(C(=O)OCC)C1c1ccccc1 | 120 |  | 
CCOC(=O)C1=CN(C(=O)c2cccc(Br)c2)C=C(C(=O)OCC)C1c1ccccc1 | 120 | 214% | 
CCOC(=O)C1=CN(C(=O)c2cccc(Cl)c2)C=C(C(=O)OCC)C1c1ccccc1 | 120 | 204% | 
CCOC(=O)C1=CN(C(=O)Cc2ccccc2)C=C(C(=O)OCC)C1c1ccccc1 | 176 | Active | 
CCOC(=O)C1=CN(C(=O)c2cccc(OC)c2)C=C(C(=O)OCC)C1c1ccccc1 |  | 217% | Activity ([1]; filed as activator): Active; Activity (CAL-62 [3]): Active; Activity [14]: inactive; Activity [15]: inactive; inhibition at 50 µM (CAL-62 [16]): 53%; Activity (CAL-62 [4]): Tde; Activity [17]: inactive; Kd [5]: 78 µM; inhibition at 50 µM (CAL-62 [18]): 53%; Activity (CAL-62 [19]): Active; Activity (CAL-62 [6]): Tde
CCOC(=O)C1=CN(C(=O)c2ccc(C#N)cc2)C=C(C(=O)OCC)C1c1ccccc1 | 120 |  | 
CCOC(=O)C1=CN(C(=O)c2cccc(F)c2)C=C(C(=O)OCC)C1c1ccccc1 | 120 | 196% | 
